PRMT1 inh: blocks human protein arginine methyltransferase 1. recombinant PRMT1, activity-based probe fluorescence polarization. 1.3% of 370,000 active. Q99873. inhibition, % at 2.79 µM;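 active = inhibition above about 21% made by adding two undisclosed values, limit read from the data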
SIAE inh: inhibitors of human sialic acid acetylesterase SIAE | SIAE FP-Rh probe binding, fluorescence polarization | inhibition, % at 9.66 µM | 0.69% of 370,000 active;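 active = inhibition above a cutoff: mean of compounds within the control limits plus 3 SD of those, cut at about 17% in these data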
HTRA1 inhibitor: inhibitors of human serine peptidase HTRA1 | Q92743 | recombinant HTRA1, FP-rhodamine activity-based probe, fluorescence polarization | 0.5% of 340,000 active | inhibition, % at 5.96 µM; in the data active = inhibition above about 36%
ABHD4 inh: inhibits mouse alpha/beta hydrolase domain 4. Q8VD66. purified mABHD4, FP-Rh probe fluorescence polarization. inhibition, % at 8.92 µM. 0.54% of 370,000 active. AID 720543;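 active = inhibition exceeding the mean over every tested compound plus 3 SD, cut at about 30% in these data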
Target sequence (Q8VD66 whole entry, looked up, the tested form may be a part): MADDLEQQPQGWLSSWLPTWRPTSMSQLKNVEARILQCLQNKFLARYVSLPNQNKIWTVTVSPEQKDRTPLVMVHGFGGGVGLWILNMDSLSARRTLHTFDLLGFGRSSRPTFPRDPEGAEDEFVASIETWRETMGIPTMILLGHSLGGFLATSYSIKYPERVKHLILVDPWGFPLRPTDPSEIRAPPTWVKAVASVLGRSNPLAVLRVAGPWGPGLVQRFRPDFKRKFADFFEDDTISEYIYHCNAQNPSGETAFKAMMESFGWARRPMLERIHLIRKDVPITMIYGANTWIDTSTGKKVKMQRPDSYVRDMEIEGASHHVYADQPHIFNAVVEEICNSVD
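Test system: mouse ABHD4 enzyme, wild type. Reagent: FP-Rh fluorescent activity-based probe, added after compound pre-incubation. Timing: pre-incubation 45 min, probe exposure 60 min, at 25 °C. Technique: FP readout, ex 525 nm / em 598 nm. Benchmarks: high control S159A mutant with DMSO, low control median of compound wells.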
TCR-CD3 inh: inhibitors of human TCR-CD3 interaction; TAMRA-labeled TCR probe fluorescence, biochemical; inhibition, % at 9.4 µM; 0.37% of 360,000 active; AID 651800; in the data active = inhibition above about 19%;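 also: recombinant mutant TCR 2C K166C tagged with TAMRA read by polarization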
PRMT1 confirm: confirmation of human PRMT1 inhibitors | inhibition, % at 2.79 µM | shares compounds with PRMT1 inh | AID 687036 | recombinant His-PRMT1, activity-based probe fluorescence polarization | 42% of 3,300 active;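 active = mean inhibition across replicates above the hit cutoff derived for the earlier primary screen, cut at about 22% in these data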
Numbers stand for hits; 0 = inactive; - = no result given. This is a sample that favours compounds with a hit; in the whole collection about 2.6% have one here.

SMILES | PRMT1 inh | SIAE inh | HTRA1 inhibitor | ABHD4 inh | TCR-CD3 inh | PRMT1 confirm
COc1cccc(/C=C2/CCC(CN(C)C)C2=O)c1 (stereo unspecified) | 41 | 0 | 0 | 0 | 0 | 71
CC(=O)N(c1ccc2oc(=O)sc2c1)S(=O)(=O)c1cccs1 | 93.7 | 0 | 0 | 0 | 0 | 57.3
Nc1c(C(=O)N/N=C/c2cccnc2)oc2nc(-c3ccco3)cc(-c3ccco3)c12 | 45.7 | 0 | - | 0 | 0 | 0
CC(=O)Nc1ccc(C(=O)CSc2nnc(-c3ccccc3F)n2CCc2ccccc2)cc1 | 0 | 0 | 0 | 0 | 0 | -
CCCCOCC1CN(CCCC)S(=O)(=O)c2c(cccc2N2CCCC2)O1 (stereo unspecified) | 0 | 0 | - | 0 | 0 | -
CCN(CC)C(=O)C1=C(C)N(CCCN2CCCC2=O)C(=O)C(CC(=O)NCc2cccc3ccccc23)C1 (stereo unspecified) | 0 | 0 | 0 | 0 | 0 | -
CCCOC(=O)c1ccc(NC(=O)CSC2=Nc3ccccc3C3CC=NN23)cc1 (stereo unspecified) | 35 | 0 | 0 | 0 | 0 | 0
CN(C)c1ccc(C(=S)N2CCN(Cc3ccccc3)CC2)cc1 | 55.2 | 0 | 0 | 0 | 0 | 64.2
Cc1nnc(NC(=O)C(C)Sc2nnc(-c3ccco3)n2C(C)C)s1 (stereo unspecified) | 0 | 0 | 0 | 0 | 0 | -
CCOC1=C2CN(S(=O)(=O)c3ccc(C)cc3)C(c3ccc(CC)cc3)CC2n2c(=O)n(-c3ccccc3)c(=O)n2C1 (stereo unspecified) | 0 | 0 | - | 0 | 0 | -
COc1ccccc1N(CC(=O)NC1CCCC1)S(=O)(=O)c1cccc(C(F)(F)F)c1 | 0 | 0 | 0 | 0 | 0 | -
O=S(=O)(c1ccc(C(F)(F)F)cc1)N1CCCc2nc(-c3ccc(F)cc3)ccc21 | 0 | 0 | - | 0 | 0 | -
COC(=O)C1CCN(C(=O)/C=C/c2ccc3c(c2)OCO3)CC1 | 0 | 0 | 0 | 0 | 0 | -
COc1ccc(NC(=O)Cn2c(=O)oc3cc(S(=O)(=O)N4CCCC4)ccc32)c(OC)c1 | 0 | 0 | 0 | 0 | 0 | -
CCOc1ccc(-n2ccnc(SCC(=O)Nc3ccc(OC)cc3OC)c2=O)cc1 | 27 | 0 | 0 | 0 | 0 | 27
Cc1cc(C)n(CCc2nc(-c3ccc(C)o3)cs2)n1 | 68 | 0 | 0 | 0 | 0 | 34
CCCC(=O)NC(c1ccc(N(C)C)cc1)c1ccc2cccnc2c1O (stereo unspecified) | 0 | 0 | 0 | 0 | 0 | -
CCCCc1c(O)nc(SCC(=O)NC(C)(C)C)n(-c2ccccc2C)c1=O | 27 | 0 | 0 | 0 | 0 | 0
Cc1cc[n+](-c2[nH]c(=O)sc2/C=N/NC([S-])=Nc2ccccc2)cc1 | 67 | 0 | 0 | 0 | 0 | 29
CC(=O)Nc1ccc(S[C@@H](CCN2CC[C@H](O)CCC2=O)c2ccccc2)cc1 | 35.8 | 0 | 0 | 0 | 0 | 28.1
COCCN1C(=O)[C@H]2C[C@@]13O[C@H](C1CCCCC1)N=C3CC1c3ccccc3C[C@@]12C (stereo partly specified) | 0 | 0 | - | 0 | 0 | -
C[C@@H]1CN([C@@H](C)CO)C(=O)CCCn2cc(nn2)CO[C@H]1CN(C)C(=O)Nc1ccc(C(C)(C)C)cc1 | 0 | 0 | - | 0 | 0 | -
CCOc1ccc2nc(Cl)c(C3CC(c4ccco4)=NN3S(=O)(=O)c3ccccc3)cc2c1 (stereo unspecified) | 31.7 | 0 | 0 | 0 | 0 | 0
COCCCn1c(SCC(=O)Nc2ccc(NC(C)=O)cc2)nc2sc3c(c2c1=O)CCC3 | 0 | 0 | 0 | 0 | 0 | -
O=C(O)/C=C/c1cn(-c2ccccc2)nc1-c1cc2ccccc2oc1=O | 0 | 0 | 0 | 0 | 0 | -
SMILES | PRMT1 inh | SIAE inh | HTRA1 inhibitor | ABHD4 inh | TCR-CD3 inh | PRMT1 confirm
Cc1ccc(-n2c(CCC(=O)O)ccc2-c2cccs2)cc1 | 0 | 0 | 0 | 0 | 0 | -
O=C(CCCOc1ccc(Cl)cc1Cl)Nc1cc(S(=O)(=O)N2CCOCC2)ccc1N1CCOCC1 | 0 | 0 | 0 | 0 | 0 | -
CCCC(=O)N(c1ccc2oc(C)c(C(C)=O)c2c1)S(=O)(=O)c1ccc(C(=O)O)cc1 | 0 | 0 | 0 | 0 | 0 | -
Cc1nnc(SCC2=C(C(=O)O)N3C(=O)C(NC(=O)Cn4ncc(Cl)c4C)C3SC2)s1 (stereo unspecified) | 50.1 | 0 | 0 | 0 | 0 | 36.8
COCc1cc(=O)n2[nH]c(-c3ccsc3-n3c(C)ccc3C)cc2n1 | 45 | 0 | 0 | 0 | 0 | 0
CC1(C(=O)NS(=O)(=O)c2ccccc2C(F)(F)F)CCN1C(=O)CCc1ccccc1 (stereo unspecified) | 0 | 0 | - | 0 | 0 | -
Oc1ccc(CNc2ccccc2Br)c2cccnc12 | 32 | 0 | - | 0 | - | 0
COC1=CC(=O)C=C(OC)C1=O | 56 | 0 | 0 | 0 | 0 | 54
Cc1ccc(-n2ccnc(SCC(=O)NC3CCCCC3)c2=O)cc1F | 26 | 0 | 0 | 0 | 0 | 0
O=C(CSc1ncccc1C(=O)O)Nc1ccc2c(c1)OCCO2 | 0 | 0 | 0 | 0 | 0 | -
